BindingDB's records for doi:10.1021/jm00053a001 (Merck Sharp and Dohme Research Laboratories, 1993)
Where a SMILES comes first, the peptide text is derived from it.

What was measured:
Substance-K receptor = biological target: T1, Substance-K receptor (Rattus norvegicus, UniProt P16610); test: Inhibition of eledoisin binding to NK-2 receptor in rat vas deferens
T1 sequence (P16610 whole entry): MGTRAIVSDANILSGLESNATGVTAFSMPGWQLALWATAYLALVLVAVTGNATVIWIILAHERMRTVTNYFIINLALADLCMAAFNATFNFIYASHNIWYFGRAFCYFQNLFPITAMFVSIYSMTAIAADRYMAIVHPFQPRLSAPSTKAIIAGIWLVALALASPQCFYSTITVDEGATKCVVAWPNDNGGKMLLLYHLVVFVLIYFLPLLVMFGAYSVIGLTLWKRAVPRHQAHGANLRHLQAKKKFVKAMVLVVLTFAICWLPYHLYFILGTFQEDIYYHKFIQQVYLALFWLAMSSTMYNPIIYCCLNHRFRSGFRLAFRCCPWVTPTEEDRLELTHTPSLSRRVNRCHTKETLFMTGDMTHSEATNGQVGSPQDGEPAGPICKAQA
How it was run: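 Vas deferens from Sprague-Dawley rats (200–300 g), electrically stimulated contractions with supramaximal rectangular bipolar pulses. Eledoisin log dose-response curves; antagonism taken from rightward shift. pA2 by Schild regression over three or more antagonist concentrations, or apparent pA2 from one antagonist concentration via the standard Schild equation assuming unit slope.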

Neuromedin-K receptor = biological target: T2, Neuromedin-K receptor (Rattus norvegicus, UniProt P16177); test: Tested for antagonist activity toward NK-3 receptor in rat portal vein against the agonist eledoisin (mean +/-, n=4)
T2 sequence (P16177 whole entry): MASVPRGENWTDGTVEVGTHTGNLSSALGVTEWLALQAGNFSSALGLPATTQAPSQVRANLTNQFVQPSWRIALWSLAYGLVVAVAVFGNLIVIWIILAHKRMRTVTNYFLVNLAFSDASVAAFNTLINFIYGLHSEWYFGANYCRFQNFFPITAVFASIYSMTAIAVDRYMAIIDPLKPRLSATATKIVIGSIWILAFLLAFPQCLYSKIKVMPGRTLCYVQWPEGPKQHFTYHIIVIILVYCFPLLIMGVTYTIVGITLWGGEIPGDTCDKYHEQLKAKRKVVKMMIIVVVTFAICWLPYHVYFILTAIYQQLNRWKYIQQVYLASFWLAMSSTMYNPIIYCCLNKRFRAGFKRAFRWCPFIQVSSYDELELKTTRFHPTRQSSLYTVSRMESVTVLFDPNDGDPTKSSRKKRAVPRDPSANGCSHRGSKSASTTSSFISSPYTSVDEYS
How it was run: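 Rat portal vein longitudinal strips; frequency and amplitude of myogenic contractions recorded. Antagonist activity derived from rightward shift of eledoisin log dose-response curves. pA2 by Schild regression, least squares, three or more antagonist concentrations, or apparent pA2 at a single antagonist concentration assuming unit slope (mean of three or four observations).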

Substance-P receptor = Substance-P receptor (Cavia porcellus, UniProt P30547); test: Tested for antagonist activity toward NK-1 receptor in guinea pig ileum against the agonist eledoisin (mean +/-, n=4)
How it was run: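 Guinea pig (male Dunkin-Hartley, 300–400 g) small-intestine longitudinal muscle, isometric contraction in Krebs-Henseleit at 37 °C with atropine, mepyramine, methysergide (each 5 μM) and indomethacin (1 μM). Antagonism measured as rightward shift of log dose-response curves to eledoisin. pA2 from Schild regression (least squares, three or more antagonist concentrations, three or more observations each), or apparent pA2 at a single concentration assuming unit slope (mean of 3–4 observations).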

Substance-P receptor, sequence (P30547 whole entry): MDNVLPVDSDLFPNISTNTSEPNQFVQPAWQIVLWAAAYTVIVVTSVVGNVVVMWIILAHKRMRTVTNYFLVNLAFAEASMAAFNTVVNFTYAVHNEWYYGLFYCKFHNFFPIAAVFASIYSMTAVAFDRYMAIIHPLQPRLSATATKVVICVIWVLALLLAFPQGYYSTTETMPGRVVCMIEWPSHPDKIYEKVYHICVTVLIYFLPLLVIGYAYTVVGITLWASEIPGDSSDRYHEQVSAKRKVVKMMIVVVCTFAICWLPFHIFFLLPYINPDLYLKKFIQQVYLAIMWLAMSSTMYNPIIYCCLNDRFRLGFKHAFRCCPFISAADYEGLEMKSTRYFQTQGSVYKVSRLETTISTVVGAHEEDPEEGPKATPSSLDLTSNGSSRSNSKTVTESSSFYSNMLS

Structure (SMILES) | Kd (Substance-K receptor) [µM] | Kd (Neuromedin-K receptor) [µM] | Kd (Substance-P receptor) [µM]
CSCC[C@H]1NC(=O)[C@H](CC(C)C)N2C=CC(NC(=O)[C@H](Cc3ccccc3)NC(=O)[C@@H](Cc3ccccc3)NC(=O)C(CCC(N)=O)NC1=O)C2=O (some centres not stated) | 15.8 | – | –
CSCC[C@@H]1NC(=O)[C@H](CC(C)C)NC(=O)[C@H](Cc2ccccc2)NC(=O)[C@H](Cc2c[nH]c3ccccc23)NC(=O)[C@H](CCC(N)=O)NC1=O (cyclo(FLMQW)) | 0.631 | – | –
CSCC[C@H]1NC(=O)[C@H](CC(C)C)NC(=O)[C@@H]2CCCN2C(=O)[C@H](Cc2ccccc2)NC(=O)[C@@H](Cc2c[nH]c3ccccc23)NC(=O)[C@H](CCC(N)=O)NC1=O | 15.8 | – | –
CSCC[C@@H]1NC(=O)[C@H](CC(C)C)NC(=O)CNC(=O)[C@H](Cc2ccccc2)NC(=O)[C@H](Cc2c[nH]c3ccccc23)NC(=O)[C@H](CCC(N)=O)NC1=O (cyclo(FGLMQW)) | 0.00794 | 7.94 | 2
CSCC[C@H]1NC(=O)[C@H](CC(C)C)NC(=O)[C@H]2CCCN2C(=O)[C@H](Cc2ccccc2)NC(=O)[C@@H](Cc2c[nH]c3ccccc23)NC(=O)[C@H](CCC(N)=O)NC1=O | 20 | – | –
